This note sets out measurements from ChEMBL document CHEMBL4387745, “Development of bivalent compounds as potential neuroprotectants for Alzheimer's disease” (Bioorg Med Chem Lett, 2019).

Molecules are shown by their SMILES. Activity calls are given as the source filed them. The rule behind the calls is not given here.

Test [1] is described as follows: Neuroprotective activity against tetracycline removal-induced cytotoxicity in human MC65 cells assessed as increase in cell viability incubated for 72 hrs by MTT assay. It is filed as functional, cell-based. The note with it: MC65, 72 h. In a few lines: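 MC65 cells (C99 expression under tetracycline suppression; cytotoxicity induced by TC removal) treated across a concentration range for 72 h under −TC, with +TC cultures as 100% viability reference. Viability read by MTT. EC50 reported as mean ± SEM of three independent experiments.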

For test [2], the species on record is Homo sapiens. The experiment in a line: Neuroprotective activity against tetracycline removal-induced oxidative stress in human MC65 cells assessed as reduction in accumulation of intracellular ROS at 1 uM incubated for 48 hrs by DCFH-DA staining-based fluorescence analysis relative to control. It is filed as functional, cell-based. In a few lines:
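MC65 cells without TC given compound (1 μM) for 48 h, then incubated with DCFH-DA (25 μM) for 1 h. ROS given as percentage of fluorescence intensity relative to +TC control; error bars SEM, Student t-test versus −TC control.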

For test [3], the species on record is Homo sapiens. The test is described as follows: Neuroprotective activity against tetracycline removal-induced mitochondrial oxidative stress in human MC65 cells assessed as reduction in accumulation of mitoROS at 0.1 to 1 uM incubated for 48 hrs by MitoSOX red dye-based flow cytometric analysis relative to control. The format is functional, cell-based. In a few lines:
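After TC removal, MC65 cells were exposed to compound at 1, 0.3 or 0.1 μM for 48 h, then loaded with MitoSOX (2.5 μM) for 30 min. Mitochondrial ROS expressed as percent fluorescence intensity versus +TC control; error bars SEM, Student t-test versus −TC control.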
On the technique in general: Flow cytometry measures light scatter and fluorescence of single cells or particles in a stream.

A short description of test [4]: Metal chelating activity assessed as compound-Cu2+ complex formation at 50 uM after 10 mins by UV-vis spectroscopy. In a few lines:
(§1)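 Compound at 50 μM mixed with CuSO₄, FeCl₂ or ZnCl₂ (60 μM) at room temperature for 10 min; UV-vis spectrum then recorded from 300 to 550 nm.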

Test [5] in a line: Metal chelating activity assessed as compound-Fe2+ complex formation at 50 uM after 10 mins by UV-vis spectroscopy. In a few lines:
as §1

Test [6] is described as follows: Metal chelating activity assessed as compound-Zn2+ complex formation at 50 uM after 10 mins by UV-vis spectroscopy. The method in brief: as §1

As to `COc1cc(/C=C/C(=O)C(Cc2cn(CCCCC(=O)NCCCN3CCN(CCCNC(=O)CCN4CCN(CCCO[C@H]5CC[C@@]6(C)C(=CC[C@H]7[C@@H]8CC[C@H]([C@H](C)CCCC(C)C)[C@@]8(C)CC[C@@H]76)C5)CC4)CC3)nn2)C(=O)/C=C/c2ccc(O)c(OC)c2)ccc1O`, in test [1], the EC50 (as a rule, the concentration at which the effect is half-maximal) worked out at 238 nM. Also, the result in the test listed under Homo sapiens [2] was Active.
`COc1cc(/C=C/C(=O)C(Cc2cn(CCC(=O)NCCCN3CCN(CCCNC(=O)CO[C@H]4CC[C@@]5(C)C(=CC[C@H]6[C@@H]7CC[C@H]([C@H](C)CCCC(C)C)[C@@]7(C)CC[C@@H]65)C4)CC3)nn2)C(=O)/C=C/c2ccc(O)c(OC)c2)ccc1O`: the EC50 in test [1] is 81.9 nM. Also, the outcome (in the test listed under Homo sapiens [2]; in test [4]; in test [5]) was Active. Besides, the Activity result in the test listed under Homo sapiens [3] is “Dose-dependent effect”. In test [6], the outcome was inactive.
On to `COc1cc(/C=C/C(=O)C(Cc2cn(CCNC(=O)CCC(=O)NCCCN3CCN(CCCNC(=O)CCN4CCN(CCCO[C@H]5CC[C@@]6(C)C(=CC[C@H]7[C@@H]8CC[C@H]([C@H](C)CCCC(C)C)[C@@]8(C)CC[C@@H]76)C5)CC4)CC3)nn2)C(=O)/C=C/c2ccc(O)c(OC)c2)ccc1O`, for which the EC50 in test [1] came to 132 nM. The result in the test filed under Homo sapiens [2] was Active.
`COc1cc(/C=C/C(=O)C(Cc2cn(CCCCNC(=O)CCC(=O)NCCCN3CCN(CCCNC(=O)CO[C@H]4CC[C@@]5(C)C(=CC[C@H]6[C@@H]7CC[C@H]([C@H](C)CCCC(C)C)[C@@]7(C)CC[C@@H]65)C4)CC3)nn2)C(=O)/C=C/c2ccc(O)c(OC)c2)ccc1O`: the EC50 in test [1] is 140 nM. In addition, the result in the test listed under Homo sapiens [2] was Active.
For `COc1cc(/C=C/C(=O)C(Cc2cn(CCCCC(=O)NCCCN3CCN(CCCNC(=O)CO[C@H]4CC[C@@]5(C)C(=CC[C@H]6[C@@H]7CC[C@H]([C@H](C)CCCC(C)C)[C@@]7(C)CC[C@@H]65)C4)CC3)nn2)C(=O)/C=C/c2ccc(O)c(OC)c2)ccc1O`, in that order: 107 nM and “Active”.
For `COc1cc(/C=C/C(=O)C(Cc2cn(CCCCNC(=O)CCC(=O)NCCCN3CCN(CCCNC(=O)CCN4CCN(CCCO[C@H]5CC[C@@]6(C)C(=CC[C@H]7[C@@H]8CC[C@H]([C@H](C)CCCC(C)C)[C@@]8(C)CC[C@@H]76)C5)CC4)CC3)nn2)C(=O)/C=C/c2ccc(O)c(OC)c2)ccc1O`, in that order: 359 nM and “Active”.
For `COc1cc(/C=C/C(=O)C(Cc2cn(CCNC(=O)CCC(=O)NCCCN3CCN(CCCNC(=O)CO[C@H]4CC[C@@]5(C)C(=CC[C@H]6[C@@H]7CC[C@H]([C@H](C)CCCC(C)C)[C@@]7(C)CC[C@@H]65)C4)CC3)nn2)C(=O)/C=C/c2ccc(O)c(OC)c2)ccc1O`, in that order: 74.1 nM and “Active”.
In the case of `COc1cc(/C=C/C(=O)C(Cc2cn(CCC(=O)NCCCN3CCN(CCCNC(=O)CCC(=O)NCCCN4CCN(CCCNC(=O)CO[C@H]5CC[C@@]6(C)C(=CC[C@H]7[C@@H]8CC[C@H]([C@H](C)CCCC(C)C)[C@@]8(C)CC[C@@H]76)C5)CC4)CC3)nn2)C(=O)/C=C/c2ccc(O)c(OC)c2)ccc1O`, in test [1], the EC50 amounted to 103 nM. For the same molecule, the result in the test filed under Homo sapiens [2] was Active.
Consider `COc1cc(/C=C/C(=O)C(Cc2cn(CCC(=O)NCCCN3CCN(CCCNC(=O)CCN4CCN(CCCO[C@H]5CC[C@@]6(C)C(=CC[C@H]7[C@@H]8CC[C@H]([C@H](C)CCCC(C)C)[C@@]8(C)CC[C@@H]76)C5)CC4)CC3)nn2)C(=O)/C=C/c2ccc(O)c(OC)c2)ccc1O`, for which, in test [1], the EC50 is 136 nM. Besides, the result (in the test listed under Homo sapiens [2]; in test [4]; in test [5]) was Active. Moreover, the outcome in test [6] was inactive.
As for `COc1cc(/C=C/C(=O)C(Cc2cn(CCCCC(=O)NCCCN3CCN(CCCNC(=O)CCC(=O)NCCCN4CCN(CCCNC(=O)CO[C@H]5CC[C@@]6(C)C(=CC[C@H]7[C@@H]8CC[C@H]([C@H](C)CCCC(C)C)[C@@]8(C)CC[C@@H]76)C5)CC4)CC3)nn2)C(=O)/C=C/c2ccc(O)c(OC)c2)ccc1O`, the EC50 in test [1] amounted to 105 nM. The result in the test filed under Homo sapiens [2] was Active.
